According to paper PMC8851455 (ACS Omega, 2022):
Like-named read-outs stand apart in the source and are kept apart here.

How the values were obtained:
[1] = test system: S. typhimurium TA102; conditions: TA102 +S9, 5 μg/plate
[2] = test system: S. typhimurium TA98; test: Ames test, strain TA98; assay type: cell-based, Salmonella typhimurium
[3] = test system: S. typhimurium TA100; test: Ames test, strain TA100; assay type: cell-based, Salmonella typhimurium; conditions: TA100 +S9, 5 μg/plate
[4] = test system: chicken embryo; test: Chicken embryonic assay; assay type: in vivo; conditions: egg injection, day 18
[5] = test system: MCF-7 cells; test: MCF-7 cell proliferation assay; assay type: cell-based, human; conditions: Homo sapiens, MCF7
Outline: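 MCF-7 cells exposed to test compound or E2 at six concentrations from 10–12 to 10–7 M in EA-free medium. Proliferation read as MTT product absorbance at 570 nm. Three independent trials, each in triplicate. % RME2 = 100 × (OD test − OD VC)/(max OD E2 − OD VC). EC50 from curve fitting. EEF = EC50 of E2/EC50 of sample. One-way ANOVA with Dunnett's test versus E2 at each concentration.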

[6] = control set of luteolin and apigenin
[7] = control set of quercetin and genistein
[8] = higher dose (0.5 mM: 450–500 μg/kg; E2 0.1 mM: 91 μg/kg)
[9] = lower dose (0.05 mM: 45–50 μg/kg; E2 0.01 mM: 9.1 μg/kg)

With `Nc1ccc2cc3ccccc3cc2c1` [2-AA, reference compound] the “number of revertants/plate (M ± SD), positive control” value (from here on “number of revertants/plate (M ± SD)”) [1, 6] was 997 ± 35 ^e^** revertants/plate, the “number of revertants/plate (M ± SD)” value [1, 7] was 757 ± 35 ^e^** revertants/plate and the “number of revertants/plate (M ± SD)” value ([2]; TA98 +S9, 5 μg/plate, control set of luteolin and apigenin) was 846 ± 47 ^e^** revertants/plate. For the same molecule, the “number of revertants/plate (M ± SD)” value ([2]; TA98 +S9, 5 μg/plate, control set of quercetin and genistein) was 806 ± 25 ^e^** revertants/plate, the “number of revertants/plate (M ± SD)” value [3, 6] was 941 ± 56 ^e^** revertants/plate and the “number of revertants/plate (M ± SD)” value [3, 7] was 845 ± 45 ^e^** revertants/plate.

`O=[N+]([O-])c1ccc2c(c1)Cc1ccccc1-2` [2-NF, reference compound] was tested, and the “number of revertants/plate (M ± SD)” value ([2]; TA98 -S9, 1 μg/plate, control set of luteolin and apigenin) was 723 ± 64 ^c^** revertants/plate and the “number of revertants/plate (M ± SD)” value ([2]; TA98 -S9, 1 μg/plate, control set of quercetin and genistein) was 634 ± 16 ^c^** revertants/plate.

In the case of `C[C@]12CC[C@@H]3c4ccc(O)cc4CC[C@H]3[C@@H]1CC[C@@H]2O` [E2, 17β-estradiol, reference compound], the “LSI (liver somatic index)” value [4, 8] is reported as 2.06 ± 0.38%, the “REEW (ratio of embryo to egg weight)” value [4, 8] is reported as 0.38 ± 0.021 and the malformation rate [4, 8] is reported as 0.0%. The mortality rate [4, 8] was 33.3%, the “number of dead chicken embryo” value [4, 8] was 6 and the “number of malformation chicken embryo” value [4, 8] was 0. The “weights: embryo” value [4, 8] was 22.89 ± 0.87 g, the “weights: heart” value [4, 8] was 0.18 ± 0.01 g and the “weights: liver” value [4, 8] was 0.47 ± 0.07 g. The “LSI (liver somatic index)” value [4, 9] was 2.18 ± 0.01%, the “REEW (ratio of embryo to egg weight)” value [4, 9] was 0.39 ± 0.001 and the malformation rate [4, 9] was 0.0%. For the same molecule, the mortality rate [4, 9] was 31.8%, the “number of dead chicken embryo” value [4, 9] was 7 and the “number of malformation chicken embryo” value [4, 9] was 0. For the same molecule, the “weights: embryo” value [4, 9] was 20.24 ± 3.53 g, the “weights: heart” value [4, 9] was 0.18 ± 0.03 g and the “weights: liver” value [4, 9] was 0.54 ± 0.01 g. For the same molecule, the EC50 [5] was 0.01 nM.
